According to ChEMBL document CHEMBL1122996, “Interactions of apomorphine with serum and tissue proteins” (J Med Chem, 1985):

Key:
Mus musculus [1] = organism: Mus musculus; assay: Radio activity accumulation in forebrain without striatum (Excreatable reactivity) on 14 days; format: functional
Method in brief: (§1)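 Male CD-1 mice (~35 g, n=10 per group) given apomorphine 30 mg/kg fortified with [3H]-apomorphine (0.153 mCi/kg) ip, either once or daily for 14 days. Sampled 24 h after the last dose: plasma from infraorbital sinus (extractable and nonextractable radioactivity) and brain regions (striatum, cerebellum, forebrain without striatum). Radioactivity expressed as µg apomorphine equivalent per mL or per g […].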

Mus musculus [2] = organism: Mus musculus; assay: Radio activity accumulation in forebrain without striatum (Excreatable reactivity) on day 1; format: functional; method in brief: as §1
Mus musculus [3] = organism: Mus musculus; assay: Percentage of covalently bound total in cerebellum of mouse; format: functional
Method in brief: (§2)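 Male CD-1 mice (~35 g, n=10) given apomorphine 30 mg/kg with [3H]-apomorphine (0.153 mCi/kg) ip daily for 14 days, killed 24 h after the last dose. Plasma from infraorbital sinus; brain split into striatum, cerebellum, forebrain without striatum. Protein-bound radioactivity expressed as µg/g protein (albumin equivalent; plasma µg/mL) and as % of total tissue radioactivity.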

Mus musculus [4] = organism: Mus musculus; assay: Percentage of covalently bound total in striatum of mouse; format: functional; method in brief: as §2
Mus musculus [5] = organism: Mus musculus; assay: Radio activity covalently bound to cerebellum of mouse brain; format: functional; method in brief: as §2
Mus musculus [6] = organism: Mus musculus; assay: Radio activity covalently bound to forebrain without striatum of mouse brain; format: functional; method in brief: as §2
Mus musculus [7] = organism: Mus musculus; assay: Radio activity covalently bound to striatum of mouse brain; format: functional; method in brief: as §2
Mus musculus [8] = organism: Mus musculus; assay: Radio activity accumulation in cerebellum (Excreatable reactivity) on 14 days; format: functional; method in brief: as §1
Mus musculus [9] = organism: Mus musculus; assay: Radio activity accumulation in cerebellum (Excreatable reactivity) on day 1; format: functional; method in brief: as §1
Mus musculus [10] = organism: Mus musculus; assay: Ratio of accumulation of radioactivity from 14 to 1 day in cerebellum; format: functional
Method in brief: (§3)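 Male CD-1 mice (~35 g, 10 per group) received 1 at 30 mg/kg ip with [³H]-1 (0.153 mCi/kg), once or daily for 14 days, with free access to food and water. At 24 h after the last dose, plasma (infraorbital sinus), brain regions, kidney, liver and GI tract were taken for radioactivity counting. The accumulation ratio is radioactivity after 14 doses divided by radioactivity after 1 dose.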

Mus musculus [11] = organism: Mus musculus; assay: Radio of accumulation of radioactivity from 14 to 1 day in nonextractable radioactivity in plasma brain; format: functional; method in brief: as §3
Mus musculus [12] = organism: Mus musculus; assay: Ratio of accumulation of radioactivity from 14 to 1 day in plasma contents; format: functional; method in brief: as §3
Mus musculus [13] = organism: Mus musculus; assay: Radio activity in skeletal tissue (% dose/g of wet wt) on 14 days; format: functional
Method in brief: (§4)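 Male CD-1 mice (~35 g, n=10 per group) received apomorphine 30 mg/kg with [3H]-apomorphine (0.153 mCi/kg) ip, once or daily for 14 days. Killed 24 h after the last dose; GI tract (with contents or washed with distilled water), liver and kidney (rinsed of blood) and skeletal tissue taken. Radioactivity given as % of total dose; skeletal tissue as % dose/g wet weight.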

Mus musculus [14] = organism: Mus musculus; assay: Radio activity in skeletal tissue(% dose/g of wet wt) contents on day 1; format: functional; method in brief: as §4
Mus musculus [15] = organism: Mus musculus; assay: Ratio of accumulation of radioactivity from 14 to 1 day in skeletal tissue (%dose/g of wet wt); format: functional; method in brief: as §3
Mus musculus [16] = organism: Mus musculus; assay: Ratio of accumulation of radioactivity from 14 to 1 day in liver; format: functional; method in brief: as §3
Mus musculus [17] = organism: Mus musculus; assay: Radio activity of [3H]-l in mice kidney on day 1; format: functional; method in brief: as §4
Mus musculus [18] = organism: Mus musculus; assay: Radio activity of [3H]-l in mice kidney on 14 days; format: functional; method in brief: as §4
Mus musculus [19] = organism: Mus musculus; assay: Ratio of accumulation of radioactivity from 14 to 1 day in kidney; format: functional; method in brief: as §3
Mus musculus [20] = organism: Mus musculus; assay: Radio activity of [3H]-l in mice liver on 14 days; format: functional; method in brief: as §4
Mus musculus [21] = organism: Mus musculus; assay: Radio activity of [3H]-l in mice liver on day 1; format: functional; method in brief: as §4
Mus musculus [22] = organism: Mus musculus; assay: Percentage of covalently bound total in plasma of mouse; format: functional; method in brief: as §2
Mus musculus [23] = organism: Mus musculus; assay: Radio activity covalently bound to plasma of mouse brain; format: functional; method in brief: as §2
Mus musculus [24] = organism: Mus musculus; assay: Radio activity of [3H]-l in mice GI tract with its contents on day 1; format: functional, Gastrointestinal tract; method in brief: as §4
Mus musculus [25] = organism: Mus musculus; assay: Radio activity of [3H]-l in mice in GI tract with its contents on 14 days; format: functional, Gastrointestinal tract; method in brief: as §4
Mus musculus [26] = organism: Mus musculus; assay: Radio activity of [3H]-l in washed mice GI tract on 14 days; format: functional, Gastrointestinal tract; method in brief: as §4
Mus musculus [27] = organism: Mus musculus; assay: Radio activity of [3H]-l in washed mice GI tract on day 1; format: functional, Gastrointestinal tract; method in brief: as §4
Mus musculus [28] = organism: Mus musculus; assay: Ratio of accumulation of radioactivity from 14 to 1 day in GI tract with its contents; format: functional, Gastrointestinal tract; method in brief: as §3
Mus musculus [29] = organism: Mus musculus; assay: Ratio of accumulation of radioactivity from 14 to 1 day in washed gastro intestinal track; format: functional; method in brief: as §3
Mus musculus [30] = organism: Mus musculus; assay: Radio activity accumulation in nonextractable radioactivity in plasma brain striatum (Excreatable reactivity) on day 1; format: functional; method in brief: as §1
Mus musculus [31] = organism: Mus musculus; assay: Radio activity accumulation in nonextractable radioactivity in striatum (Excreatable reactivity) on 14 days; format: functional; method in brief: as §1
Mus musculus [32] = organism: Mus musculus; assay: Ratio of accumulation of radioactivity from 14 to 1 day in striatum; format: functional; method in brief: as §3
Mus musculus [33] = organism: Mus musculus; assay: Radio activity accumulation in extractable reactivity in plasma (Excreatable reactivity) on day 1; format: functional; method in brief: as §1
Mus musculus [34] = organism: Mus musculus; assay: Radio activity accumulation in extractable reactivity in plasma brain (Excreatable reactivity) on 14 days; format: functional; method in brief: as §1

Question: With `CN1CCc2cccc3c2[C@H]1Cc1ccc(O)c(O)c1-3` [APOMORPHINE] as the compound, how does the Accumulation (Mus musculus [1]) read?
Answer: The Accumulation was 69.6 µg/g.

Question: What about the Accumulation (Mus musculus [2]) of the same compound?
Answer: The Accumulation was 23.1 µg/g.

Question: What about the Binding (Mus musculus [3]) of the same compound?
Answer: The Binding was 1.71%.

Question: What about the Binding (Mus musculus [4]) of the same compound?
Answer: Its Binding is 1.65%.

Question: What about the Binding (Mus musculus [5]) of the same compound?
Answer: The Binding was 0.98 µg/g.

Question: And the Binding (Mus musculus [6])?
Answer: Its Binding is 1.13 µg/g.

Question: And the Binding (Mus musculus [7])?
Answer: The Binding was 0.94 µg/g.

Question: And the Accumulation (Mus musculus [8])?
Answer: The Accumulation was 57.3 µg/g.

Question: What about the Accumulation (Mus musculus [9]) of the same compound?
Answer: Its Accumulation is 20 µg/g.

Question: And the Ratio (Mus musculus [10])?
Answer: Its Ratio is 2.9.

Question: And the Ratio (Mus musculus [11])?
Answer: The Ratio was 2.6.

Question: And the Ratio (Mus musculus [12])?
Answer: The Ratio was 2.6.

Question: What about the Amount (Mus musculus [13]) of the same compound?
Answer: The Amount was 0.394%.

Question: What about the Amount (Mus musculus [14]) of the same compound?
Answer: The Amount was 0.245%.

Question: And the Ratio (Mus musculus [15])?
Answer: Its Ratio is 1.6.

Question: And the Ratio (Mus musculus [16])?
Answer: The Ratio was 2.6.

Question: What about the Amount (Mus musculus [17]) of the same compound?
Answer: The Amount was 0.107%.

Question: What about the Amount (Mus musculus [18]) of the same compound?
Answer: Its Amount is 0.331%.

Question: And the Ratio (Mus musculus [19])?
Answer: Its Ratio is 3.1.

Question: And the Amount (Mus musculus [20])?
Answer: Its Amount is 0.99%.

Question: And the Amount (Mus musculus [21])?
Answer: Its Amount is 0.38%.

Question: And the Binding (Mus musculus [22])?
Answer: The Binding was 2.88%.

Question: What about the Binding (Mus musculus [23]) of the same compound?
Answer: The Binding was 0.68 µg/mL.

Question: What about the Amount (Mus musculus [24]) of the same compound?
Answer: Its Amount is 1.48%.

Question: And the Amount (Mus musculus [25])?
Answer: Its Amount is 4.01%.

Question: What about the Amount (Mus musculus [26]) of the same compound?
Answer: Its Amount is 0.558%.

Question: What about the Amount (Mus musculus [27]) of the same compound?
Answer: Its Amount is 0.065%.

Question: And the Ratio (Mus musculus [28])?
Answer: Its Ratio is 2.7.

Question: And the Ratio (Mus musculus [29])?
Answer: The Ratio was 9.7.

Question: What about the Accumulation (Mus musculus [30]) of the same compound?
Answer: The Accumulation was 21.4 µg/g.

Question: What about the Accumulation (Mus musculus [31]) of the same compound?
Answer: The Accumulation was 56.9 µg/g.

Question: What about the Ratio (Mus musculus [32]) of the same compound?
Answer: Its Ratio is 2.7.

Question: What about the Accumulation (Mus musculus [33]) of the same compound?
Answer: Its Accumulation is 0.561 µg/mL.

Question: And the Accumulation (Mus musculus [34])?
Answer: The Accumulation was 1.42 µg/mL.
